Where a SMILES comes first, the peptide text is derived from it. The star is where a group is joined. Acetyl(thymin-1-yl) = Cc1cn(CC(=O)*)c(=O)[nH]c1=O; Adenin9ylacetyl = Nc1ncnc2c1ncn2CC(=O)*
What was measured:
HeLa cells = experiment: Biocompatibility; assay type: cell-based; details: 3 days incubation, single nucleopeptide (Figures S11 and S12)
Summary of the method: (§1)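 Nucleopeptides were tested singly and as two-component heterodimer mixtures. HeLa cells (24 h doubling time) were incubated for 3 days, and PC12 cells (92 h doubling time) for 7 days. Viability was then assessed as a measure of biocompatibility.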

PC12 cells = experiment: Biocompatibility; assay type: cell-based; details: 7 days incubation (Figures S10, S11 and S12)
Summary of the method: as §1

proteinase K = proteinase K (Parengyodontium album, UniProt P06873); experiment: Proteolytic stability on incubation with proteinase K; assay type: in vitro ADME; details: single component, 0.2 mg/mL in HEPES buffer pH 7.4; proteinase K 3.2 U/mL; 24 h at 37 °C (Figure 3A; KTTPV Figure S9)
proteinase K, sequence (P06873 106-384, species assumed): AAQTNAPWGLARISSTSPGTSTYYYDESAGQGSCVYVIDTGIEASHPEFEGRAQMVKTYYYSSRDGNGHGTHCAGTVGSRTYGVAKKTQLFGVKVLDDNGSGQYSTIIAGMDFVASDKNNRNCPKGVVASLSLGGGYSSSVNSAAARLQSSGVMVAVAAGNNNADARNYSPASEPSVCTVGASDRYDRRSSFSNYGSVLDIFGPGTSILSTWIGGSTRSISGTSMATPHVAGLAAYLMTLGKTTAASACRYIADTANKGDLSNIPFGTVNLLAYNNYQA

Row | Compound | Toxicity to HeLa cells (HeLa cells) | Toxicity / inhibition of proliferation of PC12 cells (PC12 cells) | Compound remained after incubating with proteinase K (proteinase K)
1 | Cc1cn(CC(=O)N[C@@H](CCCCN)C(=O)N[C@H](C(=O)N[C@H](C(=O)N2CCC[C@H]2C(=O)N[C@H](C(=O)O)C(C)C)[C@@H](C)O)[C@@H](C)O)c(=O)[nH]c1=O [compound 1] ({Acetyl(thymin-1-yl)}-KTTPV-OH; N-terminus and C-terminus assumed) | no toxicity | no toxicity | 
2 | CC(C)[C@H](NC(=O)[C@@H]1CCCN1C(=O)[C@@H](NC(=O)[C@@H](NC(=O)[C@H](CCCCN)NC(=O)Cn1cnc2c(N)ncnc21)[C@@H](C)O)[C@@H](C)O)C(=O)O [compound 2] (Adenin9ylacetyl-KTTPV-OH; N-terminus and C-terminus assumed) | no toxicity | no toxicity | 
3 | LGFNI [compound 3] | no toxicity | no toxicity | hydrolyzes completely
